≈ marks a conversion by molar mass, not a printed value.
How the values were obtained:
Plasmodium falciparum [1] = assay: In vitro antimalarial activity for Plasmodium falciparum D6; assay type: functional, organism-based
Plasmodium falciparum [2] = assay: In vitro antimalarial activity against Plasmodium falciparum W-2 relative to artemisinin; assay type: functional
How it was run: (§1)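 Relative potency is the artemisinin IC50 divided by the analog IC50, × 100%, with artemisinin set at 100%. Tested in vitro against P. falciparum D-6 or W-2.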

Plasmodium falciparum [3] = assay: In vitro antimalarial activity against Plasmodium falciparum D6 relative to artemisinin; assay type: functional; how it was run: as §1
Plasmodium falciparum [4] = assay: In vitro antimalarial activity for Plasmodium falciparum W2; assay type: functional, organism-based
Plasmodium falciparum [5] = assay: In vitro antimalarial activity for Plasmodium falciparum D6 in LDH […] assay; assay type: functional, organism-based
How it was run: (§2)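 In vitro test against P. falciparum D-6 or W-2 using Makler's parasite lactate dehydrogenase (pLDH) assay, which reads out parasite pLDH enzyme activity. Run at the University of Mississippi.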

Plasmodium falciparum [6] = assay: In vitro antimalarial activity for Plasmodium falciparum W2 in LDH […] assay; assay type: functional, organism-based; how it was run: as §2
Plasmodium falciparum [7] = assay: In vitro antimalarial activity for Plasmodium falciparum D6; Not active; assay type: functional, organism-based
Plasmodium falciparum [8] = assay: In vitro antimalarial activity for Plasmodium falciparum W2; Not active; assay type: functional, organism-based

What does the source list for `C[C@@H]1CC[C@H]2[C@@H](C)CO[C@H]3C[C@]4(C)CC[C@@H]1[C@@]32OO4`?
IC50 (Plasmodium falciparum [1]): 0.00172 µg/mL (≈ 0.00646 µM); Relative activity (Plasmodium falciparum [2]): 58; Relative activity (Plasmodium falciparum [3]): 53; IC50 (Plasmodium falciparum [4]): 0.00078 µg/mL (≈ 0.00293 µM)

What does the source list for `C[C@@H]1CC[C@@H]([C@@H](C)COCc2ccccc2)[C@@]23CC[C@@](C)(CC[C@@H]12)OO3`?
IC50 (Plasmodium falciparum [1]): 0.29 µg/mL (≈ 0.809 µM); IC50 (Plasmodium falciparum [4]): 0.66 µg/mL (≈ 1.84 µM)

With `C[C@@H]1CC[C@H]2[C@@H](C)C(=O)O[C@@H]3O[C@@]4(C)CC[C@@H]1[C@]32OO4` [ARTEMISININ] as the compound, how does the IC50 (Plasmodium falciparum [5]) read?
The IC50 was 0.0014 µg/mL (≈ 0.00496 µM).

What about the IC50 (Plasmodium falciparum [6]) of the same compound?
The IC50 was 0.0022 µg/mL (≈ 0.00779 µM).

What about the IC50 (Plasmodium falciparum [1]) of the same compound?
Its IC50 is 0.00097 µg/mL (≈ 0.00344 µM).

What about the Relative activity (Plasmodium falciparum [2]) of the same compound?
Its Relative activity is 100.

And the Relative activity (Plasmodium falciparum [3])?
The Relative activity was 100.

And the IC50 (Plasmodium falciparum [4])?
Its IC50 is 0.00048 µg/mL (≈ 0.0017 µM).

Which IC50 (Plasmodium falciparum [1]) does the source give for `COC[C@H](C)[C@@H]1CC[C@@H](C)[C@@H]2CC[C@]3(C)CC[C@@]21OO3` here?
Its IC50 is 0.31 µg/mL (≈ 1.1 µM).

What about the IC50 (Plasmodium falciparum [4]) of the same compound?
Its IC50 is 0.7 µg/mL (≈ 2.48 µM).

Which IC50 (Plasmodium falciparum [7]) does the source give for `C[C@@H]1CC[C@@H]([C@@H](C)COCc2ccccc2)[C@@]23C=C[C@@](C)(CC[C@@H]12)OO3` here?
The IC50 was “Not Active”.

What about the IC50 (Plasmodium falciparum [8]) of the same compound?
The IC50 was “Not Active”.

With `C[C@@H]1CC[C@H]2[C@@H](C)C(=O)O[C@@H]3C[C@@]4(C)CC[C@@H]1[C@]32OO4` as the compound, how does the IC50 (Plasmodium falciparum [5]) read?
The IC50 was 0.006 µg/mL (≈ 0.0214 µM).

What about the IC50 (Plasmodium falciparum [6]) of the same compound?
The IC50 was 0.02 µg/mL (≈ 0.0713 µM).

What about the IC50 (Plasmodium falciparum [1]) of the same compound?
The IC50 was 0.0388 µg/mL (≈ 0.138 µM).

And the Relative activity (Plasmodium falciparum [2])?
Its Relative activity is 11.

And the Relative activity (Plasmodium falciparum [3])?
The Relative activity was 23.3.

And the IC50 (Plasmodium falciparum [4])?
Its IC50 is 0.0126 µg/mL (≈ 0.045 µM).

What does the source list for `COC[C@H](C)[C@@H]1CC[C@@H](C)[C@@H]2CC[C@]3(C)C=C[C@@]21OO3`?
IC50 (Plasmodium falciparum [1]): 0.92 µg/mL (≈ 3.28 µM); IC50 (Plasmodium falciparum [8]): Not Active

What does the source list for `C[C@@H]1CC[C@@H]([C@@H](C)CO)[C@@]23CC[C@@](C)(CC[C@@H]12)OO3`?
IC50 (Plasmodium falciparum [1]): 0.3 µg/mL (≈ 1.12 µM); IC50 (Plasmodium falciparum [4]): 1.5 µg/mL (≈ 5.59 µM)

Which IC50 (Plasmodium falciparum [1]) does the source give for `C[C@@H]1CC[C@H]2[C@@H](C)CO[C@@H]3C[C@@]4(C)CC[C@@H]1[C@]32OO4` here?
The IC50 was 0.00287 µg/mL (≈ 0.0108 µM).

What about the Relative activity (Plasmodium falciparum [2]) of the same compound?
The Relative activity was 16.

And the Relative activity (Plasmodium falciparum [3])?
The Relative activity was 32.

And the IC50 (Plasmodium falciparum [4])?
Its IC50 is 0.00279 µg/mL (≈ 0.0105 µM).

Which IC50 (Plasmodium falciparum [1]) does the source give for `C[C@@H]1CC[C@@H]([C@@H](C)CO)[C@@]23C=C[C@@](C)(CC[C@@H]12)OO3` here?
Its IC50 is 1 µg/mL (≈ 3.75 µM).

And the IC50 (Plasmodium falciparum [8])?
Its IC50 is “Not Active”.

Reference: ChEMBL document CHEMBL1129568, “Structure-activity relationships of the antimalarial agent artemisinin. 3. Total synthesis of (+)-13-carbaartemisinin and related tetra- and tricyclic structures” (J Med Chem, 1996)
